Screening data (PubChem)
Most compounds without a hit are left out; they make up all but 2.4% or so of the library.
S1P4 ag: human S1P4 receptor agonism. O95977. S1P4-expressing cell line, agonist reporter assay. activation, % at 4.98 µM. 0.35% of 220,000 active; in the data active means activation above about 11%
NPY Y2 blocker: blocks the human neuropeptide Y Y2 receptor; P49146; 0.99% of 140,000 active; inhibition, % at 2.7 µM; AID 793; NPY-Y2 expressing cells, antagonist mode; in the data active means inhibition above about 17%
Target sequence (P49146 whole entry, looked up): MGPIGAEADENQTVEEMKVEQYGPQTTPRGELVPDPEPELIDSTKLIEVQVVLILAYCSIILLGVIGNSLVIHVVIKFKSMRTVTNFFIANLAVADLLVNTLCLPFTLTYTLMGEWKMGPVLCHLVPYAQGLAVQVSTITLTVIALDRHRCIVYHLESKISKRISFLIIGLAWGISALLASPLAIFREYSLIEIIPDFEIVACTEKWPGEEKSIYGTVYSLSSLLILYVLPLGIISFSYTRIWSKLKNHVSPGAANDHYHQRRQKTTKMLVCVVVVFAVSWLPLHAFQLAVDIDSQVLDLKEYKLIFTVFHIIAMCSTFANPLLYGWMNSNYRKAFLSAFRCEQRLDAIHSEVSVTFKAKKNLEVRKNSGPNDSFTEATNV
NPY-Y2 PAM-ag: potentiates or activates human NPY-Y2 receptor; P49146; cells expressing NPY-Y2, potentiator/agonist read-out; activation, % at 3.6 µM; 0.45% of 220,000 active; AID 1359; in the data active means activation above about 27%;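 further: cells stimulated with NPY near EC25 plus isoproterenol at EC100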
NPY-Y1 PAM-ag: potentiators or agonists of human neuropeptide Y receptor Y1. NPY-Y1 expressing cells, potentiator/agonist activation. activation, % at 3.6 µM. 0.37% of 220,000 active; in the data active means activation above about 33%, passing the limit was not always enough;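 further: cells stimulated with NPY at EC10 then isoproterenol at EC100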
S1P4 antagonist: human S1P4 receptor antagonism; AID 1510; inhibition, % at 4.98 µM; 0.26% of 220,000 active; S1P4-expressing cells, antagonist mode, reporter read-out; in the data active means inhibition above about 29%
NPY-Y1 antag: blocks the human neuropeptide Y Y1 receptor. inhibition, % at 3.6 µM. HEK293-CNG Y1 cells, membrane potential fluorescence; NPY at EC95, then isoproterenol. 1% of 200,000 active. AID 1040;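 active means inhibition above the campaign mean inhibition of all tested compounds plus 3 SD, cut at about 20% in these data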
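Material: HEK293 Y1/CNG channel cell line | Also added: NPY (25 nM), isoproterenol (1 µM), Ro 20-1724 (25 µM) | Compound: One concentration, 3.6 µM, in 0.4% DMSO | Schedule: 3 h dye uptake, 1 h room-temperature compound, 45 min post-isoproterenol | Signal: Membrane-potential fluorescent dye readout | Read-out: % inhibition of NPY effect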
NPY-Y1 antag ct: human NPY-Y1 antagonism in NPY-Y2 counter-screen | shares compounds with NPY Y2 blocker | cell-based NPY-Y1 antagonism counterscreen | inhibition, % at 3.6 µM | 19% of 710 active | AID 1256; in the data active means inhibition above about 20%;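 further: cells challenged with NPY then isoproterenol with cAMP sensed through a CNG channel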
NPY-Y2 ant conf: human NPY-Y2 antagonism, confirmation. shares compounds with NPY Y2 blocker. inhibition, % at 2.8 µM. 32% of 710 active. HEK293 NPY-Y2 CNG channel, membrane potential fluorescence;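 active means mean inhibition of triplicate wells above the hit cutoff set in the primary screen, cut at about 17% in these data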
Numbers stand for hits.

`Cc1ccc(OCCCCN(C)Cc2ccccc2)c(Br)c1` gave S1P4 ag inactive, NPY Y2 blocker 17.8, NPY-Y2 PAM-ag inactive, NPY-Y1 PAM-ag inactive, S1P4 antagonist inactive, NPY-Y1 antag inactive, NPY-Y1 antag ct inactive and NPY-Y2 ant conf 18.4.
O=C(OCn1ncc(Cl)c(Cl)c1=O)c1ccc(F)cc1 was read as S1P4 ag inactive, NPY Y2 blocker inactive, NPY-Y2 PAM-ag inactive, NPY-Y1 PAM-ag inactive, S1P4 antagonist inactive and NPY-Y1 antag inactive.
For O=C(COc1ccc(Cl)cc1Cl)N/N=C/CCc1ccccc1 the results were S1P4 ag inactive, NPY Y2 blocker 20.6, NPY-Y2 PAM-ag inactive, NPY-Y1 PAM-ag inactive, S1P4 antagonist inactive, NPY-Y1 antag inactive, NPY-Y1 antag ct inactive and NPY-Y2 ant conf inactive.
For CC(=O)c1ccc(NC(=O)c2ccc(CNc3c(N4CCOCC4)c(=O)c3=O)cc2)cc1 the results were S1P4 ag inactive, NPY-Y2 PAM-ag inactive, NPY-Y1 PAM-ag inactive and S1P4 antagonist inactive.
COc1ccc2cc3cc(C(=O)Nc4ccccc4N4CCN(C)CC4)oc3nc2c1 was read as S1P4 ag inactive, NPY Y2 blocker 17.7, NPY-Y2 PAM-ag inactive, NPY-Y1 PAM-ag inactive, S1P4 antagonist inactive, NPY-Y1 antag inactive, NPY-Y1 antag ct inactive and NPY-Y2 ant conf inactive.
Screening COc1ccccc1N(C)S(=O)(=O)c1ccc(C(=O)OCC(=O)N2CCC2)cc1 returned S1P4 ag inactive, NPY-Y2 PAM-ag inactive, NPY-Y1 PAM-ag inactive, S1P4 antagonist inactive and NPY-Y1 antag inactive.
CCOc1ccc2[nH]c(=O)c(C(c3nnnn3Cc3ccco3)N3CCCC(C)C3)cc2c1 (centres undefined) was read as S1P4 ag inactive, NPY Y2 blocker 18, NPY-Y2 PAM-ag inactive, NPY-Y1 PAM-ag inactive, S1P4 antagonist inactive, NPY-Y1 antag inactive, NPY-Y1 antag ct inactive and NPY-Y2 ant conf inactive.
For CCC(=O)N1CCN(c2ccc(Cl)cc2NC(=O)Cc2ccccc2)CC1 the results were S1P4 ag inactive, NPY Y2 blocker 21, NPY-Y2 PAM-ag inactive, NPY-Y1 PAM-ag inactive, S1P4 antagonist inactive, NPY-Y1 antag inactive, NPY-Y1 antag ct inactive and NPY-Y2 ant conf inactive.
For S=C(NC1CCCCC1)N1CCN(Cc2ccccc2Cl)CC1 the results were S1P4 ag inactive, NPY-Y2 PAM-ag inactive, NPY-Y1 PAM-ag inactive, S1P4 antagonist inactive and NPY-Y1 antag inactive.
Screening COc1ccc(N(C)S(=O)(=O)c2cccc(C(=O)Nc3cc(OC)ccc3OC)c2)cc1 returned S1P4 ag inactive, NPY-Y2 PAM-ag inactive, NPY-Y1 PAM-ag inactive, S1P4 antagonist inactive and NPY-Y1 antag inactive.
For COc1cc(/C=N/NC(N)=O)ccc1OCC(=O)Nc1ccc(C)c(C)c1 the results were S1P4 ag inactive, NPY Y2 blocker 18, NPY-Y2 PAM-ag inactive, NPY-Y1 PAM-ag inactive, S1P4 antagonist inactive, NPY-Y1 antag inactive, NPY-Y1 antag ct inactive and NPY-Y2 ant conf 34.
`CCCC1=NN(C(=O)Cc2ccc(OC)c(OC)c2)C(O)(C(F)(F)F)C1` (centres undefined) gave S1P4 ag inactive, NPY-Y2 PAM-ag inactive, NPY-Y1 PAM-ag inactive and S1P4 antagonist inactive.
Screening COc1ccc(CNC(=O)COC(=O)CCc2c[nH]c3ccccc23)cc1 returned S1P4 ag inactive, NPY-Y2 PAM-ag inactive, NPY-Y1 PAM-ag inactive, S1P4 antagonist inactive and NPY-Y1 antag inactive.
For Cc1cccc(-n2nnc3c(=O)n(Cc4ccccn4)cnc32)c1 the results were S1P4 ag inactive, NPY-Y2 PAM-ag inactive, NPY-Y1 PAM-ag inactive, S1P4 antagonist inactive and NPY-Y1 antag inactive.
Screening CC1(C)CC(=O)C=C(NCc2ccc(Cl)c(Cl)c2)C1 returned S1P4 ag inactive, NPY Y2 blocker 17.6, NPY-Y2 PAM-ag inactive, NPY-Y1 PAM-ag inactive, S1P4 antagonist inactive, NPY-Y1 antag inactive, NPY-Y1 antag ct inactive and NPY-Y2 ant conf inactive.
Screening CCn1c2c(c(=N)c3c1CCC3)CCCC2 returned S1P4 ag inactive, NPY-Y2 PAM-ag inactive, NPY-Y1 PAM-ag inactive and S1P4 antagonist inactive.
COc1ccc(N=Nc2ccc(O)c3ncccc23)cc1 was read as S1P4 ag inactive, NPY-Y2 PAM-ag inactive, NPY-Y1 PAM-ag inactive and S1P4 antagonist inactive.
For CC(C)CCC1(CCNC(C)c2cccs2)CCOC(C)(C)C1 (centres undefined) the results were S1P4 ag inactive, NPY-Y2 PAM-ag inactive, NPY-Y1 PAM-ag inactive and S1P4 antagonist inactive.
Screening O=C(Cn1cnc2ccccc2c1=O)Nc1ccc2c(c1)OCO2 returned S1P4 ag inactive, NPY Y2 blocker inactive, NPY-Y2 PAM-ag inactive, NPY-Y1 PAM-ag inactive, S1P4 antagonist inactive and NPY-Y1 antag inactive.
Screening C/C(=N\Nc1ccc2nncn2n1)c1ccc(Br)s1 returned S1P4 ag inactive, NPY-Y2 PAM-ag inactive, NPY-Y1 PAM-ag inactive and S1P4 antagonist inactive.
c1coc(CNc2nc(N3CCCCC3)nc3ccccc23)c1 was read as S1P4 ag inactive, NPY Y2 blocker 26.4, NPY-Y2 PAM-ag inactive, NPY-Y1 PAM-ag inactive, S1P4 antagonist inactive, NPY-Y1 antag inactive, NPY-Y1 antag ct inactive and NPY-Y2 ant conf inactive.
O=C(CSc1nc2ccccc2s1)NCCOc1ccc(Cl)cc1 was read as S1P4 ag inactive, NPY Y2 blocker 19.8, NPY-Y2 PAM-ag inactive, NPY-Y1 PAM-ag inactive, S1P4 antagonist inactive, NPY-Y1 antag inactive, NPY-Y1 antag ct inactive and NPY-Y2 ant conf inactive.
Screening Cc1ccccc1OCCCSc1nc2ccccc2[nH]1 returned S1P4 ag inactive, NPY Y2 blocker 17, NPY-Y2 PAM-ag inactive, NPY-Y1 PAM-ag inactive, S1P4 antagonist inactive, NPY-Y1 antag inactive, NPY-Y1 antag ct inactive and NPY-Y2 ant conf inactive.
Screening Clc1ccc(CSc2nnc(-c3ccc4c(c3)OCO4)o2)cc1 returned S1P4 ag inactive, NPY Y2 blocker 22.4, NPY-Y2 PAM-ag inactive, NPY-Y1 PAM-ag inactive, S1P4 antagonist inactive, NPY-Y1 antag inactive, NPY-Y1 antag ct 26.9 and NPY-Y2 ant conf 29.7.
Screening Cc1cc(C(F)(F)F)nc(SCC(=O)c2cccc([N+](=O)[O-])c2)n1 returned S1P4 ag inactive, NPY Y2 blocker 18.6, NPY-Y2 PAM-ag inactive, NPY-Y1 PAM-ag inactive, S1P4 antagonist inactive, NPY-Y1 antag inactive, NPY-Y1 antag ct inactive and NPY-Y2 ant conf inactive.
`Cc1ccc2cc3cc(C(=O)NCCCN4CCCCCC4)oc3nc2c1` gave S1P4 ag inactive, NPY Y2 blocker inactive, NPY-Y2 PAM-ag inactive, NPY-Y1 PAM-ag inactive, S1P4 antagonist inactive and NPY-Y1 antag inactive.
